# What was measured:
# Conditions in all cases: in vivo
# [1] = test system: Blood; test: Drug uptake in Sprague-Dawley rat blood at 11.7 to 12.3 uCi, iv after 2 hrs by liquid scintillation counting; assay type: ADME, organism-based
# Outline: (§1)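 Adult male Sprague-Dawley rats, 200–420 g, fed ad libitum. They got ¹²⁵I-labelled agent in saline (9.0–9.5 µCi/mg), 0.1 mL, by tail vein under ether. Five rats per time point were exsanguinated under ether. Organs were excised, rinsed, blotted and weighed. Duplicate samples were counted in a well-scintillation gamma counter (87% efficiency). Results are % administered dose/g, mean ± SEM.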
# [2] = test system: Duodenum; test: Drug uptake in Sprague-Dawley rat duodenum at 11.7 to 12.3 uCi, iv after 2 hrs by liquid scintillation counting; assay type: ADME, organism-based; outline: as §1
# [3] = test system: Spleen; test: Drug uptake in Sprague-Dawley rat spleen at 11.7 to 12.3 uCi, iv after 2 hrs by liquid scintillation counting; assay type: ADME, organism-based
# Outline: (§2)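 ¹²⁵I-labelled bisquaternary dissolved in saline (26 mg/2.0 mL), 9.0–9.5 μCi/mg, given in 0.1 mL via tail vein under ether to adult male Sprague-Dawley rats (200–420 g). Rats were killed by exsanguination under ether at 0.5 or 2 h. Organs were excised, rinsed, blotted and weighed, and duplicate samples were gamma-counted in a well-scintillation counter (87% efficiency). Results are % administered dose/g, mean ± SEM, five rats.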
# [4] = test system: Testes; test: Drug uptake in Sprague-Dawley rat testes at 11.7 to 12.3 uCi, iv after 2 hrs by liquid scintillation counting; assay type: ADME, organism-based, Testis; outline: as §2
# [5] = test system: Pancreas; test: Drug uptake in Sprague-Dawley rat pancreas at 11.7 to 12.3 uCi, iv after 2 hrs by liquid scintillation counting; assay type: ADME, organism-based; outline: as §1
# [6] = test system: Liver; test: Drug uptake in Sprague-Dawley rat liver at 11.7 to 12.3 uCi, iv after 0.5 hrs by liquid scintillation counting; assay type: ADME, organism-based; outline: as §1
# [7] = test system: Blood; test: Drug uptake in Sprague-Dawley rat blood at 11.7 to 12.3 uCi, iv after 0.5 hrs by liquid scintillation counting; assay type: ADME, organism-based; outline: as §1
# [8] = Drug uptake in Sprague-Dawley rat trachea at 11.7 to 12.3 uCi, iv after 2 hrs by liquid scintillation counting; assay type: ADME, organism-based; outline: as §2
# [9] = test system: Kidney; test: Drug uptake in Sprague-Dawley rat kidney at 11.7 to 12.3 uCi, iv after 0.5 hrs by liquid scintillation counting; assay type: ADME, organism-based; outline: as §1
# [10] = test system: Thyroid gland; test: Drug uptake in Sprague-Dawley rat thyroid at 11.7 to 12.3 uCi, iv after 0.5 hrs by liquid scintillation counting; assay type: ADME, organism-based; outline: as §2
# [11] = Drug uptake in Sprague-Dawley rat meninges at 11.7 to 12.3 uCi, iv after 0.5 hrs by liquid scintillation counting; assay type: ADME, organism-based; outline: as §1
# [12] = test system: Kidney; test: Drug uptake in Sprague-Dawley rat kidney at 11.7 to 12.3 uCi, iv after 2 hrs by liquid scintillation counting; assay type: ADME, organism-based; outline: as §1
# [13] = test system: Spleen; test: Drug uptake in Sprague-Dawley rat spleen at 11.7 to 12.3 uCi, iv after 0.5 hrs by liquid scintillation counting; assay type: ADME, organism-based; outline: as §2
# [14] = test system: Thyroid gland; test: Drug uptake in Sprague-Dawley rat thyroid at 11.7 to 12.3 uCi, iv after 2 hrs by liquid scintillation counting; assay type: ADME, organism-based; outline: as §2
# [15] = Drug uptake in Sprague-Dawley rat intervertebral disk at 11.7 to 12.3 uCi, iv after 0.5 hrs by liquid scintillation counting; assay type: ADME, organism-based; outline: as §1
# [16] = Drug uptake in Sprague-Dawley rat ventricle at 11.7 to 12.3 uCi, iv after 0.5 hrs by liquid scintillation counting; assay type: ADME, organism-based, Cardiac ventricle; outline: as §2
# [17] = Drug uptake in Sprague-Dawley rat diaphragm at 11.7 to 12.3 uCi, iv after 2 hrs by liquid scintillation counting; assay type: ADME, organism-based; outline: as §1
# [18] = Drug uptake in Sprague-Dawley rat bone marrow at 11.7 to 12.3 uCi, iv after 0.5 hrs by liquid scintillation counting; assay type: ADME, organism-based; outline: as §1
# [19] = Drug uptake in Sprague-Dawley rat ventricle at 11.7 to 12.3 uCi, iv after 2 hrs by liquid scintillation counting; assay type: ADME, organism-based, Cardiac ventricle; outline: as §2
# [20] = Drug uptake in Sprague-Dawley rat meninges at 11.7 to 12.3 uCi, iv after 2 hrs by liquid scintillation counting; assay type: ADME, organism-based; outline: as §1
# [21] = test system: Lung; test: Drug uptake in Sprague-Dawley rat lung at 11.7 to 12.3 uCi, iv after 0.5 hrs by liquid scintillation counting; assay type: ADME, organism-based; outline: as §1
# [22] = test system: Pituitary gland; test: Drug uptake in Sprague-Dawley rat pituitary at 11.7 to 12.3 uCi, iv after 2 hrs by liquid scintillation counting; assay type: ADME, organism-based; outline: as §1
# [23] = Drug uptake in Sprague-Dawley rat intervertebral disk at 11.7 to 12.3 uCi, iv after 2 hrs by liquid scintillation counting; assay type: ADME, organism-based; outline: as §1
# [24] = Drug uptake in Sprague-Dawley rat trachea at 11.7 to 12.3 uCi, iv after 0.5 hrs by liquid scintillation counting; assay type: ADME, organism-based; outline: as §2
# [25] = test system: Brain; test: Drug uptake in Sprague-Dawley rat brain at 11.7 to 12.3 uCi, iv after 0.5 hrs by liquid scintillation counting; assay type: ADME, organism-based; outline: as §1
# [26] = Drug uptake in Sprague-Dawley rat diaphragm at 11.7 to 12.3 uCi, iv after 0.5 hrs by liquid scintillation counting; assay type: ADME, organism-based; outline: as §1
# [27] = test system: Adrenal; test: Drug uptake in Sprague-Dawley rat adrenal at 11.7 to 12.3 uCi, iv after 2 hrs by liquid scintillation counting; assay type: ADME, organism-based, Adrenal gland; outline: as §1
# [28] = test system: Brain; test: Drug uptake in Sprague-Dawley rat brain at 11.7 to 12.3 uCi, iv after 2 hrs by liquid scintillation counting; assay type: ADME, organism-based; outline: as §1
# [29] = Drug uptake in Sprague-Dawley rat auricle at 11.7 to 12.3 uCi, iv after 2 hrs by liquid scintillation counting; assay type: ADME, organism-based; outline: as §1
# [30] = Drug uptake in Sprague-Dawley rat bone marrow at 11.7 to 12.3 uCi, iv after 2 hrs by liquid scintillation counting; assay type: ADME, organism-based; outline: as §1
# [31] = test system: Lung; test: Drug uptake in Sprague-Dawley rat lung at 11.7 to 12.3 uCi, iv after 2 hrs by liquid scintillation counting; assay type: ADME, organism-based; outline: as §1
# [32] = test system: Testes; test: Drug uptake in Sprague-Dawley rat testes at 11.7 to 12.3 uCi, iv after 0.5 hrs by liquid scintillation counting; assay type: ADME, organism-based, Testis; outline: as §2
# [33] = test system: Adrenal; test: Drug uptake in Sprague-Dawley rat adrenal at 11.7 to 12.3 uCi, iv after 0.5 hrs by liquid scintillation counting; assay type: ADME, organism-based, Adrenal gland; outline: as §1
# [34] = Drug uptake in Sprague-Dawley rat auricle at 11.7 to 12.3 uCi, iv after 0.5 hrs by liquid scintillation counting; assay type: ADME, organism-based; outline: as §1
# [35] = test system: Pancreas; test: Drug uptake in Sprague-Dawley rat pancreas at 11.7 to 12.3 uCi, iv after 0.5 hrs by liquid scintillation counting; assay type: ADME, organism-based; outline: as §1
# [36] = test system: Liver; test: Drug uptake in Sprague-Dawley rat liver at 11.7 to 12.3 uCi, iv after 2 hrs by liquid scintillation counting; assay type: ADME, organism-based; outline: as §1
# [37] = test system: Pituitary gland; test: Drug uptake in Sprague-Dawley rat pituitary at 11.7 to 12.3 uCi, iv after 0.5 hrs by liquid scintillation counting; assay type: ADME, organism-based; outline: as §1
# [38] = test system: Duodenum; test: Drug uptake in Sprague-Dawley rat duodenum at 11.7 to 12.3 uCi, iv after 0.5 hrs by liquid scintillation counting; assay type: ADME, organism-based; outline: as §1
compound,measurement,setting,value
C[N+](C)(C)Cc1ccc(C[N+](C)(C)C)c([125I])c1.[I-].[I-],Drug uptake,[1],0.015 % ID/g
same,Drug uptake,[2],0.033 % ID/g
same,Drug uptake,[3],0.094 % ID/g
same,Drug uptake,[4],0.034 % ID/g
same,Drug uptake,[5],0.03 % ID/g
same,Drug uptake,[6],0.129 % ID/g
same,Drug uptake,[7],0.277 % ID/g
same,Drug uptake,[8],0.089 % ID/g
same,Drug uptake,[9],3.305 % ID/g
same,Drug uptake,[10],0.095 % ID/g
same,Drug uptake,[11],0.467 % ID/g
same,Drug uptake,[12],1.834 % ID/g
same,Drug uptake,[13],0.137 % ID/g
same,Drug uptake,[14],0.06 % ID/g
same,Drug uptake,[15],0.607 % ID/g
same,Drug uptake,[16],0.121 % ID/g
same,Drug uptake,[17],0.022 % ID/g
same,Drug uptake,[18],0.132 % ID/g
same,Drug uptake,[19],0.018 % ID/g
same,Drug uptake,[20],0.658 % ID/g
same,Drug uptake,[21],0.257 % ID/g
same,Drug uptake,[22],0.082 % ID/g
same,Drug uptake,[23],0.087 % ID/g
same,Drug uptake,[24],0.798 % ID/g
same,Drug uptake,[25],0.044 % ID/g
same,Drug uptake,[26],0.08 % ID/g
same,Drug uptake,[27],0.043 % ID/g
same,Drug uptake,[28],0.038 % ID/g
same,Drug uptake,[29],0.108 % ID/g
same,Drug uptake,[30],0.078 % ID/g
same,Drug uptake,[31],0.087 % ID/g
same,Drug uptake,[32],0.076 % ID/g
same,Drug uptake,[33],0.094 % ID/g
same,Drug uptake,[34],0.203 % ID/g
same,Drug uptake,[35],0.075 % ID/g
same,Drug uptake,[36],0.085 % ID/g
same,Drug uptake,[37],0.118 % ID/g
same,Drug uptake,[38],0.085 % ID/g
